# Source: PubChem BioAssay
# The entries come from a sample that favours hits as a whole.
# Dynein transport – blocks dynein driven cargo transport along microtubules; actives 0.47% (n = 220,000); 3617.4 mouse cells, GR-EGFP nuclear translocation imaging; test concentration mostly 20 µM; stimulated with dexamethasone, 1 µM; stronger effect = lower value; z-score, hits read low; AID 1381;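 active means plate z-score of nuclear minus cytoplasmic receptor signal below a set negative limit, without overly bright fluorescence or cell loss, cut at about -3.5 in these data, passing the limit was not always enough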;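 further: z-score of nuclear minus cytoplasmic ring GR-EGFP intensity difference per well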
#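 Buffer or medium: tet-free medium with charcoal-stripped serum / Also added: dexamethasone agonist, 1.0 µM final, for 30 min / Timing: induction 48 h, compound 1 h, agonist 30 min / Measured by: high-content fluorescence imaging after fixation / Read-out: nuclear-to-cytoplasmic GR-EGFP distribution per well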
# p-CIP stab down – p/CIP protein destabilization; Q05BA5; F442A p/CIP-EGFP cells, EGFP fluorescence, 16 h; decrease of EGFP signal, % at 10 µM; actives 0.01% (n = 290,000);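 active means EGFP signal decrease of at least 30% at 10 µM or well 3 SD below plate mean, unless failing retest; inactive means the rest, including hits failing retest or dose response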
# Target sequence (Q05BA5 1-1403): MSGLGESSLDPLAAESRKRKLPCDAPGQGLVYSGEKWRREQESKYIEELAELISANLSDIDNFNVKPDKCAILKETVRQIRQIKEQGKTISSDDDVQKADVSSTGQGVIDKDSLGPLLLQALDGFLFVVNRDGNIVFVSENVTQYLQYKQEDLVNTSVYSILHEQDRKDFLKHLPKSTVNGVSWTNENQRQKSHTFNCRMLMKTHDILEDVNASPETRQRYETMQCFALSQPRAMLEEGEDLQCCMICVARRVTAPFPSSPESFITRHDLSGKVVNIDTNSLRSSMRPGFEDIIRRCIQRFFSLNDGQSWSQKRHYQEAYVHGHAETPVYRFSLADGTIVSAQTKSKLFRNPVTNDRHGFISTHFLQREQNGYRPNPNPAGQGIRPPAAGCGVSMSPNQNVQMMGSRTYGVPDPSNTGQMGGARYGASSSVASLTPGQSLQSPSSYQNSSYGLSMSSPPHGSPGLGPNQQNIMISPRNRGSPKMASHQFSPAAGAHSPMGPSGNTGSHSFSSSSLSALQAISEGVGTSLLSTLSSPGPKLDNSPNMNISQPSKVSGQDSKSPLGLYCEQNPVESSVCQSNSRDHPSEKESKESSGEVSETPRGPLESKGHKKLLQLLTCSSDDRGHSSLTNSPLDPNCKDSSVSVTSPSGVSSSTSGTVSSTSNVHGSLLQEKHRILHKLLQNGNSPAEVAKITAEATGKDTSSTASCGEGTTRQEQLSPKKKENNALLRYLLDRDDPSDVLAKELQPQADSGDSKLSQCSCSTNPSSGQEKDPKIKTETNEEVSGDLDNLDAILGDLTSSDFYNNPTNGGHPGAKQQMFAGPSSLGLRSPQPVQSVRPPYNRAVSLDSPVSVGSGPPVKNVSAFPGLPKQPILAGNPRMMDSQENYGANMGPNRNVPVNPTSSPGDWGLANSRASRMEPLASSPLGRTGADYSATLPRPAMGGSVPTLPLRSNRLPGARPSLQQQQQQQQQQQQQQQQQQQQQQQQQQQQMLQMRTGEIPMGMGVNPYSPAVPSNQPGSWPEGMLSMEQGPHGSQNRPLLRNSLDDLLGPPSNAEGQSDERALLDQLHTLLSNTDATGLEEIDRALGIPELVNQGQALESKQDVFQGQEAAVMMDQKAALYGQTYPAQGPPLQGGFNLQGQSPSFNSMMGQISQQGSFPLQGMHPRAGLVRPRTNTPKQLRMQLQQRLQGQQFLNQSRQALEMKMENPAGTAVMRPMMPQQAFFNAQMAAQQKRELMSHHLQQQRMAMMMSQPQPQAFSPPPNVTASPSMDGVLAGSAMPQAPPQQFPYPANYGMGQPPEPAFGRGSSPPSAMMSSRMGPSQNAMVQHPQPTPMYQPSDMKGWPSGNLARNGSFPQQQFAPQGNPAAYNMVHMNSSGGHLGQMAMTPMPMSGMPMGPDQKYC
# UPR XBP1 act – activators of adaptive arm of unfolded protein response (XBP1); CHO-XBP1 luciferase reporter, IRE1-XBP1 UPR activation, luminescence; percent of tunicamycin response, DMSO as zero; activation, % at 20 µM; actives 0.33% (n = 330,000); AID 463104;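 active means versus positive control, 20 µM dose yields 30% or more activation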;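 further: 100% = tunicamycin at 10 µg/mL and 0% = DMSO only wells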
#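 incubation = overnight seeding at 37 °C, 6 h compound treatment at 37 °C | assay system = CHO-XBP1 cells stably carrying IRE1-XBP1-driven luciferase reporter | input = 1000 cells per well | detection = luciferase luminescence | dosing = single point, 20 µM final compound, 1% DMSO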
# B2AR ag – human beta-2 adrenergic receptor agonism by FAP; P07550; Am2.2-beta2AR cells, FAP receptor internalization, flow cytometry; response, % (concentration not given with the values); actives 0.43% (n = 340,000);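 active means response above a set limit, near 3 SD of response in nonfluorescent compounds, cut at about 42% in these data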
# CHOP inhibitor – inhibitors of CHOP induction in ER stress response; CHO-K1 CHOP-promoter luciferase, tunicamycin-induced, 15-18 h; inhibition, % at 10 µM; actives 3.8% (n = 220,000); AID 2732;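 active means compounds that reduced the stress-induced luciferase reporter signal by more than about 70% of percent inhibition, limit read from the data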;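 further: 0% = tunicamycin plus vehicle and 100% = wells without tunicamycin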
# CHOP UPR activ – apoptotic UPR (CHOP) activation; CHO-CHOP luciferase reporter, luminescence; percent of tunicamycin response over DMSO baseline; activation, % at 10 µM; actives 0.34% (n = 330,000); AID 449763;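 active means at 10 µM dose, activation of 40% or more, normalized to positive control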;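 further: 100% = tunicamycin at 10 µg/mL and 0% = DMSO alone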
#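 measured by = luciferase luminescence | assay system = CHO-CHOP cells, stable luciferase reporter of PERK-eIF2a-CHOP signalling | amount = 500 reporter cells seeded per well | timing = 6 h compound exposure at 37 °C after overnight seeding | controls = positive tunicamycin 10 µg/mL, negative DMSO alone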
# * marks the source's active call; other numbers are inactive results; · = no result given.
SMILES,Dynein transport,p-CIP stab down,UPR XBP1 act,B2AR ag,CHOP inhibitor,CHOP UPR activ
O=C(NC1CCCC1)c1cc2nc(-c3ccccc3)cc(-c3ccccc3)n2n1,-0.33,0,1,-9,0,1
COc1ccc(O)c(C(=O)CC(=O)c2cccnc2)c1,·,·,·,-11,·,·
O=C(c1ccc(Cn2cc([N+](=O)[O-])cn2)o1)N1N=C(C(F)F)CC1(O)C(F)F (stereo unspecified),0.51,2,-2,8,27,0
Cc1cc(/C=C2/SC(=S)N(c3cccc(Cl)c3)C2=O)c(C)n1-c1cccnc1,-0.79,·,1,6,·,17
COc1ccc(OC)c(C(c2nnnn2Cc2ccccc2)N2CCN(C3CCCCC3)CC2)c1 (stereo unspecified),0.21,-10,-2,-4,-2,0
Cc1oc2cc(OC(C)C(=O)O)ccc2c(=O)c1Oc1ccccc1 (stereo unspecified),-0.33,-11,-3,10,-7,-1
C=CCn1c(SCC(=O)NCc2ccco2)nc2ccccc2c1=O,-0.35,-8,0,6,26,1
N#Cc1cc(Cl)c(N2CCOCC2)cc1C#N,1.6,10,-1,3,15,1
CC1CCN(c2cc(N3CCOCC3)c(F)cc2[N+](=O)[O-])CC1,0.34,-9,-2,-12,82*,5
Cn1c(SCC(=O)c2ccc3c(c2)Cc2ccccc2-3)nnc1-c1cccc(N)c1,-0.71,-34,1,5,93*,-2
COc1ccc(/C=C\C(=O)c2c(O)ccc3c(C)cc(=O)oc23)cc1OC,-2.8,-2,6,26,73*,17
C=CC[C@@H](CC(=O)N[C@@H](CO)Cc1ccccc1)C(=O)N[C@H](C)COC(=O)[C@@H](CC=C)Cc1ccc(F)cc1,·,·,0,3,·,1
CCOc1ccc(S(=O)(=O)N2CCN(c3ccccc3OC)CC2)c2cccnc12,-0.2,-14,-2,1,33,0
CC(=O)N1CCc2cc(S(=O)(=O)NC(CC(C)C)C(=O)Nc3ccc4c(c3)OCCO4)ccc21 (stereo unspecified),-1.5,-2,-3,-2,-11,-2
COc1ccc2c(c1)[nH]c1c(N3CCN(Cc4ccc5c(c4)OCO5)CC3)ncnc12,-0.6,-3,6,18,75*,8
COC(=O)c1sc(-c2ccc(C(C)(C)C)cc2)cc1NC(=O)CSCC(=O)O,0.8,-10,1,4,77*,4
Cc1ccc(CCNC(=O)C2CC(c3cc(C(F)(F)F)cc(C(F)(F)F)c3)=NO2)cc1 (stereo unspecified),-0.36,-4,3,-2,76*,-2
CC1CCC(C(C)C)C(OCC(O)CNC(C)c2ccccc2)C1 (stereo unspecified),-1.1,4,4,18,93*,-1
Cc1ccc(C(C)C)c(OCC(=O)Nc2ccccc2N2CCN(C)CC2)c1,-3.1,-12,-2,3,78*,-10
Cc1cccc(C)c1NC(=O)C1(N(Cc2ccco2)C(=O)CC2NC(=O)NC2=O)CCCCC1 (stereo unspecified),1.5,-6,-3,6,77*,-1
Cc1ccc2c(c1)[nH]c1c(N3CCN(Cc4ccccc4)CC3)ncnc12,-0.63,2,-6,21,·,4
NC(=O)c1cccc(N)c1,·,·,·,·,12,·
CCc1ccc(NC(=O)NCC2CCN(c3ccc(OC)cc3)C2)cc1 (stereo unspecified),-0.79,-4,-1,14,48,1
CC(C)n1nc(C(=O)OCC(=O)c2c[nH]c3ccccc23)c2ccccc2c1=O,0.44,-1,4,6,81*,1
Cc1cccc(N(C)S(=O)(=O)c2cccc3nsnc23)c1,0.57,-6,-2,-2,94*,0
SMILES,Dynein transport,p-CIP stab down,UPR XBP1 act,B2AR ag,CHOP inhibitor,CHOP UPR activ
CCCSc1ncnc2c1oc1ccccc12,-0.3,-4,4,0,32,4
CCc1nc(SCC(=O)Nc2c(C)nn(C)c2C)c2cnn(-c3ccccc3)c2n1,0.51,-1,·,·,90*,·
Cc1nn(C(=O)CNS(=O)(=O)c2ccccc2)c(C)c1Sc1ccc(Cl)cc1,-0.6,-2,1,-1,82*,-1
CCN1C(=O)[C@@H]2[C@@H](c3ccc(-c4ccc(C(C)=O)cc4)c(OC)c3)N3CCCC[C@@]3(C(=O)OC)[C@@H]2C1=O,·,·,2,8,·,3
CCC(=O)N1CC2(CC(c3cccc(NC(=O)COc4ccc(Cl)cc4)c3)=NO2)C[C@@H]1C(N)=O (stereo partly specified),-0.9,-4,0,·,3,1
COc1ccc(/C=N/NC(=O)Cc2csc(Nc3cccc(C(F)(F)F)c3)n2)cc1C,2.9,-6,-3,4,81*,2
O=C(Cc1ccccc1)N[C@@H](Cc1ccccc1)c1nc2ccccc2[nH]1,0.1,-2,-10,-4,2,-2
O=C(O)CNc1ccccc1C(=O)O,0.19,-2,-1,2,24,3
CCCn1c(SCC(=O)NCc2ccc(OC)cc2)n[nH]c1=O,0.008,-24,0,4,-12,-1
Cc1ccc(C(C(=O)NC2CCCC2)N(Cc2ccc(F)cc2)C(=O)c2csnn2)o1 (stereo unspecified),-1.3,3,2,-3,71*,-1
COc1cc(/C=c2\sc3nc(-c4ccncc4)nn3c2=O)ccc1OC(C)=O,-0.97,-10,·,·,107*,·
CCOc1cc(-c2cn(S(=O)(=O)c3cccc4nsnc34)nc2N)cc(OCC)c1OCC,-0.83,-5,-1,-1,57,0
Cc1csc(NC(=O)CSc2nc3[nH]c(=O)cc(O)c3s2)n1,·,·,·,93*,·,·
Cc1cc(SCC(=O)N/N=C/c2ccc(O)cc2O)nc2ccccc12,·,-13,-5,-2,·,0
c1ccc(-c2ncc3c(ccc4ccccc43)n2)cc1,-0.03,-4,-5,-2,80*,-7
CCCCCc1ccc(OCCCC[n+]2cccc(C)c2)c(CCCCC)c1,3.3,-13,6,3,89*,-2
Cc1ccc(NC(=S)Nc2ccc(OC(F)F)c(Cl)c2)cc1Cl,-0.32,-9,·,1,91*,·
O=C(CCCOc1ccccc1)Nc1ccc(Cl)cn1,-0.53,-11,1,-251,72*,1
c1cc2c3c(cccc3c1)C(N1CCN(C3=Nc4cccc5cccc3c45)CC1)=N2,-2,·,·,·,·,·
COc1ccc(-c2[nH]ncc2CNCCn2cccn2)c(F)c1,-0.79,4,0,-10,7,-1
CN(C)c1ccc(C(=O)OCC#CCSc2nnc(-c3cccc4ccccc34)o2)cc1,·,·,0,2,·,-2
